Rows were chosen to be rich in hits. Some 12% of all compounds tested hit in one or more screens of this group.
WT yeast gro inh: growth inhibition of WT strain, primary screen, mitochondrial fusion inhibitor project, WT and mutant strains, chemical genetic; mitochondrial fusion phenotypic screen; inhibition, % at 10 µM; hit rate 2.1% among 190,000; AID 1362, 2008; in the data active = inhibition above about 58%; tested in S. cerevisiae
ABCG2 block: ABCG2 efflux pump inhibitors, primary screen, multiplex with ABCB1, IgMXP3 cells, flow cytometry; inhibition, % at 6.6 µM; hit rate 0.1% among 190,000; Broad substrate specificity ATP-binding cassette transporter ABCG2 (Homo sapiens), Q9UNQ0; JC-1 efflux;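 active = inhibition above 80%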;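 also: 0% = DMSO and 100% = nicardipine control wells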
Target sequence (Q9UNQ0 whole entry, looked up): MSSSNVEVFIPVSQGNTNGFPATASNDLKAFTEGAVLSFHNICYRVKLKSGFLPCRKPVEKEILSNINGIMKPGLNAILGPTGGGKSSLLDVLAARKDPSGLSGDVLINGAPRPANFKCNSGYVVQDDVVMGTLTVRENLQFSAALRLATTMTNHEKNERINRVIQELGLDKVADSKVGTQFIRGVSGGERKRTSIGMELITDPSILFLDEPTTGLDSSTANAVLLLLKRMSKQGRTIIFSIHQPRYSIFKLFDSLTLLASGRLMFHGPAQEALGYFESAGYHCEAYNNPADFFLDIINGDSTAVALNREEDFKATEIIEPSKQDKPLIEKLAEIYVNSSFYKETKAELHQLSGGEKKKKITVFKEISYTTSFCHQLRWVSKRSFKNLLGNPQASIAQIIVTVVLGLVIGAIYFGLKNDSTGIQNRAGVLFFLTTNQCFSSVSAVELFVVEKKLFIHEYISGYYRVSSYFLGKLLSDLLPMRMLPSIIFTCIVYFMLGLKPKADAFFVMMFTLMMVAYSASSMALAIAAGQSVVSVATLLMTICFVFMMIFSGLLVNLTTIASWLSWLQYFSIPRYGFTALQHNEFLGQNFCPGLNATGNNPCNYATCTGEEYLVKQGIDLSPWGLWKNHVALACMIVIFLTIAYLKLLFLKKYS
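test system = two drug-resistant human cell lines, ABCG2 and ABCB1 | amount = 3 million cells/mL final, two lines in 1:1 ratio | reagent = JC-1 transporter substrate | doses = one concentration, 6.6 µM final | incubation = 10 min at 25 °C | signal = flow cytometric JC-1 green MFI at 530 nm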
ABCB1 block: ABCB1 efflux pump inhibitors, primary screen, cell-based, multiplex, flow cytometry, ABCG2 counter-screen; CCRF-Adr cells, JC-1 efflux; AID 1326, 2008; hit rate 0.067% among 190,000; inhibition, % at 6.6 µM; in the data active = inhibition above about 40%;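 also: 0% = vehicle and 100% = reference inhibitor; higher value means more JC-1 retained so stronger ABCB1 efflux block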
RAM inhibit: inhibitors of the yeast RAM network, primary screen, dse1pr::URA3 reporter, 5-FOA selection; S. cerevisiae dse1pr::URA3 reporter, 5-FOA growth OD615, 2 d; analog-sensitive cbk1-as2 kinase mutant strain; inhibition, % at 50 µM; hit rate 1.8% among 190,000; AID 868, 2007;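 active = inhibition above a set limit, 3 SD over mean compound inhibition, cut at about 8.4% in these data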;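 also: 0% = DMSO-only wells with no growth and 100% = 10 µM 1-NA-PP1 full growth; inhibition rescues growth on 5-FOA so higher OD means more RAM inhibition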
Lmaj promast: Leishmania major promastigote growth inhibition, primary screen | Leishmania major promastigotes, resazurin fluorescence viability | inhibition, % at 10 µM | hit rate 9% among 200,000; in the data active = inhibition above about 50%;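 also: promastigotes grown with compound for 44 hours at 28 °C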
* = called active by the depositor; . = no result shown.

SMILES | WT yeast gro inh | ABCG2 block | ABCB1 block | RAM inhibit | Lmaj promast
CN1C(=O)C2(c3ccccc31)N(C)CC(c1ccccc1)C21SC(=S)N(Cc2ccco2)C1=O (configuration not stated) | 28 | 0 | 0 | 6 | 99*
O=S(=O)(NC1CC1)c1ccc(S(=O)(=O)N2CCCc3ccccc32)cc1 | 2 | 4 | 1 | 1 | 95*
c1ccc(Cn2nnnc2C(c2cccnc2)N2CCN(c3ccccc3)CC2)cc1 (configuration not stated) | -36 | 1 | 0 | 0 | 99*
Cc1cccc(/C=N\Nc2nnc(-c3ccccc3)c(=O)[nH]2)c1 | 8 | -5 | -1 | 8 | 68*
CC1CCCN(CCSc2ccc(Cl)cc2)C1 (configuration not stated) | 10 | 9 | 2 | 1 | 72*
O=C(Nc1nc(-c2ccccn2)cs1)C1CC(=O)N(c2ccc3c(c2)OCCO3)C1 (configuration not stated) | -4 | 9 | 1 | 1 | 100*
O=C(Nc1cc(Cl)ccc1Oc1ccccc1)c1ccccc1F | 58 | -1 | -1 | 1 | 2
COc1ccc(-c2cc(-c3ccccc3O)[nH]n2)cc1 | 37 | 44 | -2 | -1 | 99*
COC(=O)CN1C(c2ccccc2)=Nc2ccc(Cl)cc2C1c1ccccc1 (configuration not stated) | 22 | 1 | -1 | 0 | 33
CCC(C)(C)n1nnnc1C(c1cccnc1)N1CCC(Cc2ccccc2)CC1 (configuration not stated) | -89 | 2 | 2 | 4 | 90*
CCCc1cc(-c2nc(N)ncc2-c2ccc3c(c2)OCCCO3)c(O)cc1OC | 85* | 4 | 2 | 6 | 31
COc1ccc(NC(=O)C(CC(=O)O)Cc2ccc(C)cc2)cc1 (configuration not stated) | -9 | 1 | 0 | -1 | 6
CN(C)c1ccc(/C=N/NC(N)=S)cc1[N+](=O)[O-] | 3 | 14 | 1 | 2 | -3
CC(=O)c1c(C)nc2sc3c(=N)n(N)cnc3c2c1-c1ccc(Cl)cc1 | 4 | -2 | 0 | -1 | 8
COc1ccccc1CNC(=O)CSc1nc2ccccc2c(=O)n1CCCN1CCOCC1 | 2 | 2 | 0 | 0 | 1
CC(C)COc1ccc(Cc2cnc(N)nc2N)cc1 | 14 | 2 | 1 | 0 | 72*
Cc1cccc(NC(=S)c2nc3ccccc3s2)c1 | 67* | 1 | 0 | 3 | -2
CCOc1nc(Nc2ccc([N+](=O)[O-])cc2)nc(NC(C)(C)C)n1 | 4 | 3 | 0 | 0 | 74*
O=C(CN1CCN(c2ccc(O)cc2)CC1)NC(=O)NCc1ccco1 | -14 | 28 | 4 | 0 | 14
CN(C)c1ccc(C(=O)/C=C/c2ccccc2)cc1 | 3 | 2 | -2 | 2 | -2
COc1ccccc1N1CCN(C(c2cc3ccc(C)cc3[nH]c2=O)c2nnnn2C2CCCC2)CC1 (configuration not stated) | -10 | 3 | 3 | 1 | 62*
CC(C)(C)NCc1cccn1-c1sc2c(c1C#N)CCCC2 | 7 | 2 | 1 | 1 | 78*
CCN(CC)CCOC(=O)C1c2ccccc2Oc2ccccc21 | 7 | -2 | -5 | 2 | 0
N=c1c2cn[nH]c2nc(SCC(=O)c2ccc(Br)cc2)n1-c1ccc(Br)cc1 | 0 | 3 | -1 | 1 | 0
COc1ccc(Cc2nn[nH]n2)cc1 | 91* | 0 | 0 | 0 | -8
SMILES | WT yeast gro inh | ABCG2 block | ABCB1 block | RAM inhibit | Lmaj promast
C#CCN(C(=O)CC1C(=O)NCCN1C/C=C/c1ccccc1)C1CCCCC1 (configuration not stated) | -18 | 1 | 0 | 1 | -3
O=C(CN1CCC(N2CCCCC2)CC1)N1CCCc2ccccc21 | 18 | -1 | -1 | 2 | 64*
CCc1ccccc1NC(=O)c1ccc(NCCc2ccccc2)c([N+](=O)[O-])c1 | -39 | 13 | . | 3 | 67*
O=c1c(Cc2ccc(F)cc2)c(O)ccn1CCc1ccccn1 | 6 | -1 | 0 | 0 | 3
C(=C\c1ccccc1)/CN1CCN(c2ncnc3c2oc2ccccc23)CC1 | 67* | 2 | 1 | 2 | 57*
O=C(O)c1ccccc1C(=O)NNc1ccc(Cl)cc1 | 72* | -1 | 0 | 0 | 30
CC12CCC(=O)N1C(C(=O)OCC(=O)Nc1ccc(Cl)c(Cl)c1)CS2 (configuration not stated) | 16 | 10 | 1 | 0 | -4
COc1ccc(OC)c(-c2csc(NC(=O)c3ccc4c(c3)OCO4)n2)c1 | 26 | 0 | -1 | 3 | -6
CCN(CC)CC(=O)Nc1sc(C)c(C)c1C(=O)c1ccc(C)cc1 | 9 | 9 | 3 | 2 | 29
Cc1cc(NC(=O)CN2C(=O)NC3(CCC(C)CC3)C2=O)no1 (configuration not stated) | 3 | 16 | 2 | 1 | -4
O=C(OCC(=O)c1ccc[nH]1)c1ccccc1 | -3 | 0 | 0 | 2 | 4
OC(COc1c(F)cc(Br)cc1F)CN1CCN(c2ccc(F)cc2)CC1 (configuration not stated) | 42 | 0 | 0 | 0 | 87*
CC(=O)C(N=Nc1ccccc1)(Sc1nnc(-c2ccccc2)n1-c1ccccc1)C(=O)Nc1ccccc1 (configuration not stated) | 28 | 0 | 1 | 2 | 78*
COc1ccc(OC)c(C(=O)Cn2c3[n+](c4ccc(C(F)(F)F)cc42)CCCCC3)c1 | 7 | 3 | 6 | 1 | 99*
CCOC(=O)C(Cc1ccc(O)cc1)NC(=O)CNC(=O)C(CC(C)C)NC(=O)OC(C)(C)C (configuration not stated) | -3 | 15 | 0 | 0 | 57*
CCOC(=O)CSc1cccc2cccnc12 | 15 | 3 | 0 | 0 | 91*
O=C(/C=C/c1ccccc1)N1CCC(Cc2ccccc2)CC1 | 3 | 1 | 0 | 2 | -4
C/C(=N\OCC(=O)Nc1c(C)cc(C)cc1C)c1ccc2c(c1)OCCO2 | 15 | 9 | 1 | -1 | 2
Cc1ccc(CSCC(=O)NCc2cccs2)cc1 | 3 | 2 | 0 | 1 | -2
COc1cc(/C=N/N=C(N)N)ccc1OCc1ccc(Cl)cc1 | -13 | 4 | 1 | -1 | 101*
COc1ccc(NC(=O)C2CCCN(S(=O)(=O)c3ccc4c(c3)oc(=O)n4C)C2)c(OC)c1 (configuration not stated) | 11 | 3 | 5 | 1 | -5
COc1ccc(-n2c(=S)[nH]c3cc(C(=O)NC4CCCCC4)ccc3c2=O)c(OC)c1 | 4 | 2 | 0 | 5 | -6
Cc1c(N=NC2=C(O)CCCC2=O)c(=O)n(-c2ccccc2)n1C | 19 | 4 | 0 | 1 | -11
Nc1ccccc1SC1CC(=O)N(Cc2ccccc2)C1=O (configuration not stated) | 4 | 5 | 0 | 1 | -4
CC(=O)c1ccc(-n2cc(-c3ccc(C(C)(C)C)cc3)[n+]3c2SCCC3)cc1 | 13 | -1 | 0 | 3 | 100*
COCCNC(=O)c1cccc(NS(=O)(=O)c2cccc3cccnc23)c1 | -8 | 1 | 1 | 1 | -6
